SMILES strings stand for the structures.

These results are taken from ChEMBL document CHEMBL4513216, “Probing the Open Global Health Chemical Diversity Library for Multistage-Active Starting Points for Next-Generation Antimalarials” (ACS Infect Dis, 2020).

The series is described as follows: Toxicity liver stage against HepG2, at 10uM. The format is cell-based. Details: test concentration 10 uM, cell line HepG2-A16-CD81EGFP. As to conditions: human, HepG2-A16-CD81EGFP cells; read-out: INHIBITION
An outline of the steps:
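Uninfected HepG2-A16-CD81EGFP cells, 3 × 10^3 per well, 1536-well, plated on prespotted compound at 10 μM final, parasite-free screening media added to match infected plates; puromycin 10 μM positive, DMSO 0.5% negative; run in parallel with 48 h PbLuc assay at 37 °C, 5% CO2; viability by CellTiter-Glo luminescence, normalized to controls.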

In the case of `CC(NC(=O)Cn1cccn1)c1ccc2c(c1)OCCCO2` (stereo unspecified), the cytotoxicity at 10 µM was -2.55%.
The figure for `CC(=O)N1CCCN(C(C(=O)O)c2ccc(C)cc2C)CC1` (stereo unspecified) is -3.98%.
Turning to `CC(c1ccccc1)n1c(SCC(=O)O)nnc1-c1ccn[nH]1` (stereo unspecified), the cytotoxicity at 10 µM was -0.0682%.
With `CSCC(CCO)NC(=O)c1cccc(F)c1Cl` (stereo unspecified), the cytotoxicity at 10 µM is 11.7%.
Take `CCNC(=O)[C@@H]1C[C@@H](NC(=O)c2ccsc2)CN1CCCSC`: the cytotoxicity at 10 µM is -117%.
On to `O=C([C@@H]1CC[C@@H]2[C@@H](CCN2CCOCc2ccccc2)O1)N1CCCC1`, for which the cytotoxicity at 10 µM was -110%.
The figure for `CCOc1ccc(C(=O)N2CCCS2(=O)=O)cc1OC` is -7.42%; for `CC(C)C(=O)N1CCCC1C(=O)Nc1ccc(F)c(F)c1` (stereo unspecified) it is -1.57%; for `CCCc1cc(=O)[nH]c(SCc2ccccn2)n1` it is -3.53%.
For `COC[C@]1(O)CCN(C2CCN(c3ccc(OC)cc3)CC2)CC1(C)C`, the cytotoxicity at 10 µM is -3.17%.
For `Cc1nn(C)c(C)c1CC(=O)N1CCC(N(C)c2cccnn2)CC1`, the cytotoxicity at 10 µM is -3.33%.
As for `CC(=O)NS(=O)(=O)c1ccc(F)cc1C(F)(F)F`, the cytotoxicity at 10 µM was 1.25%.
As to `Cn1cc(CCC(=O)N2CCCN(c3ncccc3C#N)CC2)cn1`, the cytotoxicity at 10 µM was 2.88%.
In the case of `CSc1ccc2cc(CN(C)CCc3cn[nH]c3)c(=O)[nH]c2c1`, the cytotoxicity at 10 µM is -7.23%.
The figure for `CC1CN(C)CCN1C(=O)c1cnn(-c2ccc(Cl)cc2)c1` (stereo unspecified) is -22.7%; for `Cn1ccc2c(ccn2CC(=O)Nc2ccc(Br)cc2)c1=O` it is 10.4%.
The figure for `CC1CN(Cc2ccc(-n3cccn3)cc2)CCO1` (stereo unspecified) is -7.18%.
Regarding `Cc1noc(CN(C)CC2CCN(CCO)CC2)n1`, the cytotoxicity at 10 µM amounted to 5.82%.
For `CN(CCc1ccccc1)C1CCCN(Cc2nccn2C)C1` (stereo unspecified), the cytotoxicity at 10 µM is -18.5%.
The figure for `CS(=O)(=O)NCCC(=O)NCc1cccnc1-n1cnc2ccccc21` is -0.0143%; for `Cc1cn(CC(=O)NC2CCN(C(C)C)CC2)c2ccccc12` it is 0.0531%; for `CNC(=O)Cc1cc2nccc(-c3c(OC)cccc3OC)n2n1` it is -10.4%.
As for `CN(C)C(=O)N1CC[C@]2(O)CCN(C(=O)c3ccc(C#N)nc3)C[C@@H]2C1`, the cytotoxicity at 10 µM is -51%.
The figure for `c1csc(CN2CCc3ncnc(C4CCOC4)c3CC2)c1` (stereo unspecified) is 8.01%.
For `CCc1nnc(SC2CCCN(c3cnn(C)c3)C2=O)n1C` (stereo unspecified), the cytotoxicity at 10 µM amounted to 2.68%.
As to `CC/N=c1\nc(NCC)nc2n1C(O)(Nc1cccc(C)c1C)CS2` (stereo unspecified), the cytotoxicity at 10 µM turned out to be 11.5%.
With `Cc1cc(S(=O)(=O)N2CCCc3cc(F)cc(F)c32)sc1C(=O)O`, the cytotoxicity at 10 µM came to 21.8%.
On to `CN(C)C(=O)C1CCN(C(=O)c2c[nH]c3cc(Cl)ccc23)CC1`, for which the cytotoxicity at 10 µM was -0.983%.
The figure for `CCN(CC)C(=O)CN1CCCC1C(=O)N(C)C` (stereo unspecified) is 12.5%; for `COc1ccc2nc(C3CC3)cc(C(=O)NCC(=O)N(C)C)c2c1` it is -3.41%.
With `COc1ncccc1CNC(=O)NCCNS(C)(=O)=O`, the cytotoxicity at 10 µM is -14.4%.
Consider `O=c1[nH]c(COc2ccc(Cl)cc2)nc2c1CCNC2`, for which the cytotoxicity at 10 µM stood at 6.6%.
As for `Cn1c(NCC(O)c2ccccc2F)c(C#N)c(=O)n(C)c1=O` (stereo unspecified), the cytotoxicity at 10 µM was -12.5%.
Consider `c1ccc(Cn2cc3c(n2)C(CNCC2CCOCC2)OCC3)nc1` (stereo unspecified), for which the cytotoxicity at 10 µM was -149%.
With `CSc1nc2ccsc2c(=O)n1CC(=O)N(C)c1ccccc1`, the cytotoxicity at 10 µM is -5.57%.
The figure for `Cc1cccc(C(=O)NC(C(=O)NCc2ccc(O)nc2)C(C)C)c1` (stereo unspecified) is -7.81%.
The figure for `Cc1nnc(NC(=O)NC(C)Cn2cccn2)s1` (stereo unspecified) is 6.62%.
On to `Cc1cc(CN2CCCCC2Cn2cncn2)no1` (stereo unspecified), for which the cytotoxicity at 10 µM was -8.89%.
The figure for `Cn1cc(C2=CCN(CCCC(=O)Nc3ccc(C#N)cc3)CC2)cn1` is -6.84%; for `CCn1ccc2cc(NC(=O)CC3CCCO3)ccc21` (stereo unspecified) it is 2.5%.
For `c1cc2cc[nH]c2c(CC2CN(Cc3cncs3)C2)n1`, the cytotoxicity at 10 µM was -0.54%.
The figure for `Cc1cc(OC(F)F)c(C(=O)N2CCC(CN(C)C)CC2)s1` is 6.04%.
With `CC(=O)N1CC[C@@]2(C(=O)Nc3ccccc3)CCN(S(C)(=O)=O)CC[C@@H]12`, the cytotoxicity at 10 µM is 2.96%.
Regarding `CCOCC(O)CN1CCN(C(=O)c2cc(C)ccc2F)CC1` (stereo unspecified), the cytotoxicity at 10 µM was 5.71%.
Take `Cn1cncc1CN1C[C@@H]2OCCN(c3ncccn3)[C@@H]2C1`: the cytotoxicity at 10 µM is -67%.
For the molecule `Cn1nnnc1SCCNC(=O)CC1CCc2ccccc21` (stereo unspecified), the cytotoxicity at 10 µM was -2.49%.
The figure for `Cn1cccc1C(=O)N1C[C@@H]2C[C@@H](c3nnc(C4CC4)o3)O[C@@H]2C1` is -112%; for `O=C(c1ccncc1)N1CCCC2(CCN(c3cccnc3)C2=O)C1` (stereo unspecified) it is -131%.
The figure for `CC(C)CN(Cc1ccccn1)Cc1ccccc1OCC(=O)O` is -12.7%.
Take `O=C1NCCO[C@H]2CN(C(=O)CC3Cc4ccccc4C3)CC[C@@H]12`: the cytotoxicity at 10 µM was -106%.
For the molecule `CS(=O)(=O)c1ccc(-c2cnc(C3CCCN3)cn2)cc1` (stereo unspecified), the cytotoxicity at 10 µM was -1.71%.
The figure for `O=C(CCC(=O)Nc1ccccc1)NCC(=O)c1ccc(F)cc1F` is -0.493%; for `Cc1nc[nH]c1CN1CCCN(c2nc3ccccc3s2)CC1` it is 33%.
`COc1cccc(CN(C)c2ncc(C(N)=O)cc2Cl)c1`: the cytotoxicity at 10 µM turned out to be 2.53%.
The figure for `CNC(=O)C1Cn2ccnc2C2(CCN(C(=O)NC3CCCC3)CC2)O1` (stereo unspecified) is -104%; for `O=C1C(Nc2ncccn2)CCN1c1ccccc1OC(F)F` (stereo unspecified) it is 2.88%; for `CN(C)CC1CN(c2ncnc3[nH]ccc23)CCO1` (stereo unspecified) it is 0.89%.
For the molecule `Cc1nc(C)n(CC2CCCN(CCOc3ccc(F)cc3)C2)n1` (stereo unspecified), the cytotoxicity at 10 µM was -3.33%.
Turning to `CC(=O)N1CC2(CCN(S(=O)(=O)N(C)C)CC2)C2(CCNC2=O)C1` (stereo unspecified), the cytotoxicity at 10 µM is -6.9%.
As for `CC(NC(=O)CCCn1cnc2ccccc2c1=O)c1ncn[nH]1` (stereo unspecified), the cytotoxicity at 10 µM is -4.31%.
Regarding `CCCN(CCO)S(=O)(=O)c1ccc2[nH]c(=O)[nH]c2c1`, the cytotoxicity at 10 µM was -0.24%.
Consider `Cn1ccnc1CNC1CCCOc2c1ccc1ccccc21` (stereo unspecified), for which the cytotoxicity at 10 µM came to 13.3%.
Regarding `CO[C@@H]1CCN(Cc2c(C)noc2C)[C@@H]2CN(Cc3cccnc3)C[C@@H]21`, the cytotoxicity at 10 µM came to 11.9%.
Regarding `Cc1cc(C)c(Cn2cncn2)cc1CN1CCC(CN)C1` (stereo unspecified), the cytotoxicity at 10 µM is -11.3%.
As for `Cc1noc(C)c1CC(=O)NCC(CC(C)C)N1CCOCC1` (stereo unspecified), the cytotoxicity at 10 µM is -40.6%.
`Cc1cc(NC(=O)CN2CCc3cnc(C(C)C)nc3C2)on1`: the cytotoxicity at 10 µM was -12.1%.
In the case of `CN1N=C(C(=O)N2CCCC(CCc3c(F)cccc3F)C2)CCC1=O` (stereo unspecified), the cytotoxicity at 10 µM is -7.41%.
The figure for `COc1cccc(Nc2nc(C3CCCNC3)c3sc(C)c(C)n23)c1` (stereo unspecified) is -4.93%.
Consider `CC(NC(=O)CN(C)C(C)C)c1ccc(Oc2cccnc2)c(F)c1` (stereo unspecified), for which the cytotoxicity at 10 µM was determined as 2%.
Consider `COc1cnc(C2(O)CCN(C(=O)c3cccnc3)CC2)c(OC)n1`, for which the cytotoxicity at 10 µM was found to be 0.41%.
With `O=S(=O)(C1CC1)N1CCOC2(CCCN(Cc3ccccn3)C2)C1` (stereo unspecified), the cytotoxicity at 10 µM is -0.78%.
For `Cc1cccc2cc(C(=O)N3CCC(F)(F)CC3)n(C)c12`, the cytotoxicity at 10 µM came out at 3.76%.
For `CCc1nc(N2CCC3(CC2)[C@H](O)C[C@@H]3O)ncc1C`, the cytotoxicity at 10 µM came out at 6.02%.
For `COc1ccc(-c2nccn2C[C@@H]2CCCN3CCCC[C@H]23)cc1`, the cytotoxicity at 10 µM was 4.71%.
Take `Cc1ccc(CC(=O)N2CCC(Nc3cccnn3)CC2)s1`: the cytotoxicity at 10 µM was -7.01%.
As to `CCc1nc(C2CCCN(C(=O)c3cccnc3O)C2)no1` (stereo unspecified), the cytotoxicity at 10 µM is -3.54%.
The figure for `CS(=O)(=O)NC(=O)c1nnn(-c2cccc(F)c2)c1C1CC1` is -3.9%.
As to `Cc1cc(C)n(CC2CCCN2C(=O)CCc2cscn2)n1` (stereo unspecified), the cytotoxicity at 10 µM is -10.4%.
`CCN(CC)C(=O)CCc1c(C)nc2cc(O)nn2c1C`: the cytotoxicity at 10 µM turned out to be 0.33%.
Turning to `O=C(O)C1(Cc2ccc(F)cc2F)CCCN(Cc2ccncc2)C1` (stereo unspecified), the cytotoxicity at 10 µM is -2.74%.
In the case of `COc1ccc(C[C@H]2CN(C(=O)c3cnoc3)CC[C@@H]2OC)cc1`, the cytotoxicity at 10 µM was 4.09%.
The figure for `c1nc(CCNc2nc(C3CC3)nc3c2CCNCC3)c[nH]1` is -130%; for `CC(C)N1CCC(CC(=O)N(C)CC(=O)c2ccc(O)cc2)CC1` it is 5.21%.
For `CCCS(=O)(=O)N1CCN(C(=O)CO)CC1`, the cytotoxicity at 10 µM is -1.96%.
With `CN(C)Cc1cn(-c2ccccc2C(=O)NCC2CCCCN2C)cn1` (stereo unspecified), the cytotoxicity at 10 µM is -0.94%.
`COCCCN1Cc2cccc(NC(=O)c3cc(F)ccc3F)c2C1`: the cytotoxicity at 10 µM is -1.74%.
For the molecule `COc1ccc2c(OCC(=O)NCC(F)(F)F)ccnc2c1`, the cytotoxicity at 10 µM was -3.88%.
`CN1CCN(Cc2nnc(C3CCN(C(CO)CO)CC3)n2C)CC1`: the cytotoxicity at 10 µM was determined as 2.52%.
For `CCNC(=O)NC[C@@H]1C=C(C)[C@H](CC(=O)NCCN(C)C)C[C@H]1C(C)C`, the cytotoxicity at 10 µM was found to be 2.43%.
As for `c1ccc(Cc2noc(-c3ccc(NCC4COCCO4)nc3)n2)cc1` (stereo unspecified), the cytotoxicity at 10 µM came out at 6.42%.
For `O=C(Nc1ccccc1F)N(CCO)Cc1ccsc1`, the cytotoxicity at 10 µM was 2.05%.
Consider `CC(=O)N1Cc2ccccc2C[C@H]1C(=O)N(C)CCc1ccccn1`, for which the cytotoxicity at 10 µM was -3.27%.
In the case of `Cc1ccc(Cl)cc1NC(=O)Nc1c[nH]c(=O)[nH]c1=O`, the cytotoxicity at 10 µM was -7.58%.
In the case of `COc1c(C)cnc(CN(C)C(=O)c2ccccn2)c1C`, the cytotoxicity at 10 µM amounted to 0.22%.
With `O=C(CC1CCc2ccccc21)NCCSc1ccccn1` (stereo unspecified), the cytotoxicity at 10 µM is -0.214%.
On to `CC(C)Cn1cncc1CNC(=O)c1cccc(CC2CCNCC2)c1`, for which the cytotoxicity at 10 µM is -4.47%.
